This note sets out measurements from ChEMBL document CHEMBL1765026, “Small molecule agonists of the orphan nuclear receptors steroidogenic factor-1 (SF-1, NR5A1) and liver receptor homologue-1 (LRH-1, NR5A2)” (J Med Chem, 2011).

The target of data set [1] is T1, Steroidogenic factor 1 (Homo sapiens, UniProt Q13285). The experiment in a line: Inverse agonist activity at SF-1. In kind it is functional.
The next data set has as its system NCI-H295RR. The experiment in a line: Inhibition of doxycycline induced proliferation in human NCI-H295RR cells. It is filed as functional, cell-based.
Data set [2] has as its target T1, Steroidogenic factor 1. The experiment in a line: Agonist activity at human SF-1 assessed as DAX1 1-23 peptide recruitment by TR-FRET assay relative to control.
Data set [3] has as its target T1, Steroidogenic factor 1. The experiment in a line: Agonist activity at human SF-1 assessed as DAX1 1-23 peptide recruitment by TR-FRET assay. In kind it is functional. The essentials:
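Biotinylated, bacterially expressed human SF-1 LBD was bound to APC-streptavidin. Biotinylated DAX-1 peptide (aa 1–23) was bound to europium-streptavidin. Receptor and peptide were incubated with test compound, typically at 11 concentrations from 1 nm to 10 µM. Recruitment was read by TR-FRET as the 671/618 nm fluorescence ratio, and pEC50 was calculated from the dose–response curve.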

Data set [4] has as its target Steroidogenic factor 1 (Mus musculus) (UniProt P33242). The experiment in a line: Displacement of dipalmitoyl phosphatidylinositol 4,5-bisphosphate from mouse SF-1 ligand binding domain at 100 uM after 16 hrs with Coomassie blue staining by PAGE method.
The target is the same in data set [5]. The experiment in a line: Agonist activity at mouse SF-1 expressed in HEK293 cells assessed as increase in SHP mRNA levels at 10 uM after 24 hrs by RT-qPCR method. It is filed as functional, cell-based. The essentials: (§1)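 HEK293 cells stably carrying Tet-inducible, 3XFlag-tagged mouse SF-1 were induced with 100 ng/mL Tet, and compound in DMSO was added 16 h later. Cells were treated at 10 µM for 24 h. Transcript levels were measured by RT-qPCR and expressed relative to DMSO vehicle.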

Data set [6] addresses Nuclear receptor subfamily 5 group A member 2 (Homo sapiens) (UniProt O00482). The experiment in a line: Agonist activity at human LRH-1 ligand binding domain at 100 uM with Coomassie blue staining by PAGE method.
In data set [7] the target is Steroidogenic factor 1 (Mus musculus) (UniProt P33242). The experiment in a line: Displacement of dipalmitoyl phosphatidylinositol 4,5-bisphosphate from mouse SF-1 ligand binding domain at 1 uM after 16 hrs with Coomassie blue staining by PAGE method.
Chain of Steroidogenic factor 1 (Mus musculus) (P33242 whole entry, the tested form may be a part): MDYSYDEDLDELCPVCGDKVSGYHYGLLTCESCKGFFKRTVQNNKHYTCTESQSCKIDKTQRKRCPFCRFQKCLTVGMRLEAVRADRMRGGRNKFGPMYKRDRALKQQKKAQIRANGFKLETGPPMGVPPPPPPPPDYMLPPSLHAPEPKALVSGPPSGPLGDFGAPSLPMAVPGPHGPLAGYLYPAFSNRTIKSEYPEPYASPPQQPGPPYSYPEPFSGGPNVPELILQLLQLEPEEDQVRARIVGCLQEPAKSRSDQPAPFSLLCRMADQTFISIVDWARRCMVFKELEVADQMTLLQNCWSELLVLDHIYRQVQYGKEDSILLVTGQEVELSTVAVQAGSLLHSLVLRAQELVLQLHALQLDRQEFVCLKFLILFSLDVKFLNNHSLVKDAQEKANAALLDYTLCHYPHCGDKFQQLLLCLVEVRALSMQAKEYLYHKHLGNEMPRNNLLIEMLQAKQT
For data set [8] the target is unchanged. The experiment in a line: Agonist activity at mouse SF-1 expressed in HEK293 cells assessed as increase in MeOx1 mRNA levels at 10 uM after 24 hrs by RT-qPCR method. It is filed as functional, cell-based. The essentials: as §1
Data set [9] shares this target. The experiment in a line: Agonist activity at mouse SF-1 expressed in HEK293 cells assessed as increase in StAR mRNA levels at 10 uM after 24 hrs by RT-qPCR method. It is filed as functional, cell-based. The essentials:
as §1

Data set [10] in a line: Solubility of the compound. It is filed as physicochemical.
The target of data set [11] is Steroidogenic factor 1 (Mus musculus) (UniProt P33242). The experiment in a line: Agonist activity at mouse SF-1 expressed in HEK293 cells assessed as increase in GOS2 mRNA levels at 10 uM after 24 hrs by RT-qPCR method. It is filed as functional, cell-based. The essentials: as §1
In data set [12] the target is T1, Steroidogenic factor 1. The experiment in a line: Agonist activity at human SF-1 assessed as DAX1 1-23 peptide recruitment by TR-FRET assay relative to control.
Data set [13] concerns the target Steroidogenic factor 1 (Mus musculus) (UniProt P33242). The experiment in a line: Agonist activity at mouse SF-1 expressed in HEK293 cells assessed as increase in SHP mRNA levels after 24 hrs by RT-qPCR method. It is filed as functional, cell-based. The essentials: (§2)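 Stable HEK293 lines expressing Tet-inducible mouse SF-1 or empty vector were induced with 100 ng/mL Tet, with compound in DMSO added 16 h afterward. Cells were exposed to a dose series for 24 h. SHP mRNA was quantified by RT-qPCR relative to DMSO, with significance by p-value.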

The target is the same in data set [14]. The experiment in a line: Agonist activity at mouse SF-1 expressed in HEK293 cells assessed as increase in SHP mRNA levels at 5 uM after 24 hrs by RT-qPCR method. In kind it is functional, cell-based. The essentials: as §2
In data set [15] the target is Nuclear receptor subfamily 5 group A member 2 (Homo sapiens) (UniProt O00482).
Chain of Nuclear receptor subfamily 5 group A member 2 (Homo sapiens) (O00482 whole entry, the tested form may be a part): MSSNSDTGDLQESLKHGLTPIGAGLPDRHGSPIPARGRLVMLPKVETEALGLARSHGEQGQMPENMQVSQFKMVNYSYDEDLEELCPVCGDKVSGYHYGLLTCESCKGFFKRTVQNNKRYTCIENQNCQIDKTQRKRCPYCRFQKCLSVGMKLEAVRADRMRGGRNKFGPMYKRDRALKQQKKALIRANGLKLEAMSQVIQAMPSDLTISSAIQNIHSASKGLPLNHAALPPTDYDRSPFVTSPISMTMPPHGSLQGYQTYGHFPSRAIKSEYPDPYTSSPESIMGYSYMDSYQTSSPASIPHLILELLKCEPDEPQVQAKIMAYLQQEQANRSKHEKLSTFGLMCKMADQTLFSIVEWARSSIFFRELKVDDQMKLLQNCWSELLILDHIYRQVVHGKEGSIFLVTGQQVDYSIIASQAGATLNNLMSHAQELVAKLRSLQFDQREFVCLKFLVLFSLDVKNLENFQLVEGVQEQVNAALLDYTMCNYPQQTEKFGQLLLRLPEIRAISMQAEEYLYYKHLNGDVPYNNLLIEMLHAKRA

Molecules are shown by their SMILES. Calls of active or inactive are those of the source. The rule behind the calls is not given here.

T1 sequence (Q13285 whole entry): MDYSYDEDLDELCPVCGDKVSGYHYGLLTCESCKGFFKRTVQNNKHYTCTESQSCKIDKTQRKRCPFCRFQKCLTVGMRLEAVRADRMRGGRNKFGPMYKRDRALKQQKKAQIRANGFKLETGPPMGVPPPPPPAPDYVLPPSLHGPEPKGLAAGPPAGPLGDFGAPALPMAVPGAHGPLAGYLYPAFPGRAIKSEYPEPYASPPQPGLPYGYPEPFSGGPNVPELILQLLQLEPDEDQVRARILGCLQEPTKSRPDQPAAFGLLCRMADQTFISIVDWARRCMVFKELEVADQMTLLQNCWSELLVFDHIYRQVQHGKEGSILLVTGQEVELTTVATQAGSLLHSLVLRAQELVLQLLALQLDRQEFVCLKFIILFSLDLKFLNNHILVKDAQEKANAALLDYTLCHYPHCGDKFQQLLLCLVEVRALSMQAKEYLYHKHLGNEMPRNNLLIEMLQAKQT

Take `CCCCCCCOc1ccc(O)cc1`: at Steroidogenic factor 1 [1], the IC50 was found to be 7300 nM.

For `CCOC(=O)C(C)Oc1cccc2c(=O)n(CC(=O)Nc3ccc(OC)cc3)ccc12` (stereo not given), the outcome with NCI-H295RR was Active.

For the molecule `CCCCCCC1=C(c2ccccc2)[C@]2(OCC(C)CC)CCC[C@@H]2C1` (mixture of isomers), the EC50 on Steroidogenic factor 1 [2] was 200 nM. The Ratio at Steroidogenic factor 1 [3] was determined as 0.56.

For `CCCCCCC1=C(c2ccccc2)[C@]2(OCCC)CCC[C@@H]2C1` (racemic), the EC50 on Steroidogenic factor 1 [2] is 200 nM. The Ratio at Steroidogenic factor 1 [3] was 0.67.

Turning to `C=C(CCCC)[C@@]12CCC[C@@H]1CC(CCCCCC)=C2c1ccccc1` (racemic), the result in data set [4] and in data set [5] was inactive. Moreover, the EC50 at Steroidogenic factor 1 [2] is 200 nM. For the same molecule, the Ratio at Steroidogenic factor 1 [3] was found to be 0.76.

For the molecule `C=C(c1ccccc1)[C@@]12CCC[C@@H]1CC(CCCCCC)=C2C1CCCCC1` (racemic), the EC50 at Steroidogenic factor 1 [2] is 200 nM. In addition, the Ratio at Steroidogenic factor 1 [3] came out at 0.59.

With `C=C(c1ccccc1)[C@@]12CCC[C@@H]1CC([Si](C)(C)c1ccccc1)=C2c1ccccc1` (racemic), the EC50 on Steroidogenic factor 1 [2] is 63.1 nM. The Ratio at Steroidogenic factor 1 [3] came to 0.33.

`C=C(c1ccccc1)[C@@]12CN(C)C[C@@H]1CC(CCCCCC)=C2c1ccccc1` (racemic): the outcome in data set [6], in data set [5], in data set [7], in data set [8], in [9] and in data set [11] was Active. Further, the solubility result in [10] is on record as “soluble”.

As to `C=C(c1ccccc1)[C@@]12CN(Cc3ccccc3)C[C@@H]1CC(CCCCCC)=C2c1ccccc1` (racemic), the pEC50 result at Steroidogenic factor 1 [12] is “inactive”. The solubility result in data set [10] is given as “soluble”.

On to `C=C(c1ccccc1)[C@@]12CC[C@@H](O)[C@@H]1CC(CCCCCC)=C2c1ccccc1` (racemic), for which the result in [5], in data set [7], in data set [8], in data set [9], in [14] and in data set [11] was Active. Also, the Activity result in [13] was “Dose-dependent effect”. Also, the solubility entry in data set [10] was “soluble”.

`C=C(c1ccccc1)[C@@]12C[C@H](OC(C)=O)C[C@@H]1CC(CCCCCC)=C2c1ccccc1` (racemic): on Steroidogenic factor 1 [2], the EC50 is 200 nM. Also, the Ratio on Steroidogenic factor 1 [3] was 0.34.

With `C=C(CCCCCC)[C@@]12CCC[C@@H]1CC(CCCCCC)=C2c1ccccc1` (racemic), the pEC50 entry (on Steroidogenic factor 1 [12]; in data set [15]) was “inactive” throughout.

Turning to `C=C(CCCCCCCC)[C@@]12CCC[C@@H]1CC(CCCCCC)=C2c1ccccc1` (racemic), the pEC50 entry (at Steroidogenic factor 1 [12]; in [15]) was “inactive” throughout.

As to `C=C(c1ccc(-c2ccccc2)cc1)[C@@]12CCC[C@@H]1CC(CCCCCC)=C2c1ccccc1` (racemic), the pEC50 entry (on Steroidogenic factor 1 [12]; in data set [15]) was “inactive” in each case.

`C=C(c1ccc(C(C)(C)C)cc1)[C@@]12CCC[C@@H]1CC(CCCCCC)=C2c1ccccc1` (racemic): the pEC50 entry (on Steroidogenic factor 1 [12]; in [15]) was “inactive” throughout.

For `C=C(c1ccc(CC)cc1)[C@@]12CCC[C@@H]1CC(CCCCCC)=C2c1ccccc1` (racemic), the pEC50 entry (on Steroidogenic factor 1 [12]; in [15]) was “inactive” each time.

For `C=C(c1ccc(CCCC)cc1)[C@@]12CCC[C@@H]1CC(CCCCCC)=C2c1ccccc1` (racemic), the pEC50 entry at Steroidogenic factor 1 [12] was “inactive”.

For the molecule `C=C(c1ccc(OC)cc1)[C@@]12CCC[C@@H]1CC(CCCCCC)=C2c1ccccc1` (racemic), the pEC50 result (at Steroidogenic factor 1 [12]; in [15]) was “inactive” in each case.

With `C=C(c1ccccc1)[C@@]12CCC[C@@H]1CC(CCCCCC)=C2CCC` (racemic), in [15], the pEC50 entry was “inactive”.

Consider `C=C(c1ccccc1)[C@@]12CCC[C@@H]1CC(CCCCCC)=C2CCCC` (racemic), for which the pEC50 result in data set [15] was “inactive”.

For the molecule `C=C(c1ccccc1)[C@@]12CCC[C@@H]1CC(CCCCCC)=C2CCCCCC` (racemic), the pEC50 entry (on Steroidogenic factor 1 [12]; in data set [15]) was “inactive” in each case.

`C=C(c1ccccc1)[C@@]12CCC[C@@H]1CC(CCCCCC)=C2CCCO` (racemic): the result in data set [4] and in data set [5] was inactive. Moreover, the pEC50 entry on Steroidogenic factor 1 [12] was “inactive”.

As for `C=C(c1ccccc1)[C@@]12CCC[C@@H]1CC(CCCCCC)=C2c1ccc(CC)cc1` (racemic), the pEC50 result (at Steroidogenic factor 1 [12]; in data set [15]) was “inactive” each time.

`C=C(c1ccccc1)[C@@]12CCC[C@@H]1CC=C2c1ccccc1` (racemic): the pEC50 result (at Steroidogenic factor 1 [12]; in data set [15]) was “inactive” in each case.

Take `C=C(c1ccccc1)[C@@]12C[C@@H](OC(C)=O)C[C@@H]1CC(CCCCCC)=C2c1ccccc1` (racemic): the pEC50 entry (at Steroidogenic factor 1 [12]; in data set [15]) was “inactive” each time.

`CCCCCCC1=C(c2ccccc2)[C@]2(OC)CCC[C@@H]2C1` (racemic): the pEC50 entry (at Steroidogenic factor 1 [12]; in data set [15]) was “inactive” each time.

As for `CCCCCCC1=C(c2ccccc2)[C@]2(OCCCCC)CCC[C@@H]2C1` (racemic), the pEC50 result in data set [15] is “inactive”.

For the molecule `CCCCCCC1=C(c2ccccc2)[C@]2(OCc3ccccc3)CCC[C@@H]2C1` (racemic), the pEC50 entry at Steroidogenic factor 1 [12] was “inactive”.

In the case of `CCCCCCO[C@@]12CCC[C@@H]1CC(CCCCCC)=C2c1ccccc1` (racemic), the pEC50 result (at Steroidogenic factor 1 [12]; in data set [15]) was “inactive” throughout.
